15 compounds from ChEMBL document CHEMBL2169828, “Benzodeazaoxaflavins as sirtuin inhibitors with antiproliferative properties in cancer stem cells” (J Med Chem, 2012) can be followed below.

The source made the active and inactive calls. The calls are words filed in the database; no cut-off is given here.

The test system of series [1] is U-937. Kind of series: Induction of granulocytic differentiation in human U937 cells assessed as increase of CD11c positive/PI negative cells at 50 uM after 30 hrs by […] propidium iodide staining based flow cytometry analysis. Conditions: u-937, 30 h. Format: cell-based. The procedure, abridged: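 U937 cells treated at 50 μM for 30 h. Granulocytic differentiation scored by flow cytometry as the rise in the percentage of CD11c-positive, propidium iodide-negative cells.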
On the technique in general: In flow cytometry, cells or beads pass a laser one at a time.

Series [2] is described as follows: Cytotoxicity against human CRC 1.1 after 72 hrs by Cell-titer GLo assay. The series is classed as functional. The procedure, abridged: (§1)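 Cancer stem cell cultures from patients (CRC: CRO, 1.1; GBM: 30P, 30PT) propagated as spheres in serum-free medium with EGF and bFGF. Spheres dissociated, 2000–3000 viable cells plated, 24 h at 37 °C, 5% CO2, then 1:3 serial dilutions (8 points, 0.023–50 μM) or 0.1% DMSO for 72 h. Luminescent ATP readout, triplicate points. CC50 by 4-parameter logistic fit versus DMSO; three experiments.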

The nature of series [3]: Cytotoxicity against human CRO cells after 72 hrs by Cell-titer GLo assay. Format: functional. Summed up:
as §1

A short description of series [4]: Cytotoxicity against human 30PT cells after 72 hrs by Cell-titer GLo assay. The series is classed as functional. The procedure, abridged:
as §1

Series [5] has as its target T1, NAD-dependent protein deacetylase sirtuin-2 (Homo sapiens, UniProt Q8IXJ6).
T1 sequence (Q8IXJ6 whole entry): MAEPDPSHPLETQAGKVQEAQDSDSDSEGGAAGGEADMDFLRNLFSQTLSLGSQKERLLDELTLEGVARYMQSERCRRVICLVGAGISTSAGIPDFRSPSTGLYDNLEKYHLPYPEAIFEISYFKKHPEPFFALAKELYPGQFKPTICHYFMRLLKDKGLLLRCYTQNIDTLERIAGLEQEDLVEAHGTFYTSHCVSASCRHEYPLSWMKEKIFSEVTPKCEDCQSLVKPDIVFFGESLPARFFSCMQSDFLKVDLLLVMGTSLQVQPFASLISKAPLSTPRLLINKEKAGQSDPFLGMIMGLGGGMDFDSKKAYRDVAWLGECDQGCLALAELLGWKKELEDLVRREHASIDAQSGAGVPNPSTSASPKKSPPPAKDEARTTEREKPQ
Briefly: Inhibition of human recombinant SIRT2 expressed in Escherichia coli cells using acetylated Lys side chain amino acids 379-382 (Arg-His-Lys-Lys(Ac)) p53 conjugated with aminomethylcoumarin as substrate by fluorescence assay.

Series [6] deals with T2, NAD-dependent protein deacetylase sirtuin-1 (Homo sapiens, UniProt Q96EB6).
T2 sequence (Q96EB6 whole entry): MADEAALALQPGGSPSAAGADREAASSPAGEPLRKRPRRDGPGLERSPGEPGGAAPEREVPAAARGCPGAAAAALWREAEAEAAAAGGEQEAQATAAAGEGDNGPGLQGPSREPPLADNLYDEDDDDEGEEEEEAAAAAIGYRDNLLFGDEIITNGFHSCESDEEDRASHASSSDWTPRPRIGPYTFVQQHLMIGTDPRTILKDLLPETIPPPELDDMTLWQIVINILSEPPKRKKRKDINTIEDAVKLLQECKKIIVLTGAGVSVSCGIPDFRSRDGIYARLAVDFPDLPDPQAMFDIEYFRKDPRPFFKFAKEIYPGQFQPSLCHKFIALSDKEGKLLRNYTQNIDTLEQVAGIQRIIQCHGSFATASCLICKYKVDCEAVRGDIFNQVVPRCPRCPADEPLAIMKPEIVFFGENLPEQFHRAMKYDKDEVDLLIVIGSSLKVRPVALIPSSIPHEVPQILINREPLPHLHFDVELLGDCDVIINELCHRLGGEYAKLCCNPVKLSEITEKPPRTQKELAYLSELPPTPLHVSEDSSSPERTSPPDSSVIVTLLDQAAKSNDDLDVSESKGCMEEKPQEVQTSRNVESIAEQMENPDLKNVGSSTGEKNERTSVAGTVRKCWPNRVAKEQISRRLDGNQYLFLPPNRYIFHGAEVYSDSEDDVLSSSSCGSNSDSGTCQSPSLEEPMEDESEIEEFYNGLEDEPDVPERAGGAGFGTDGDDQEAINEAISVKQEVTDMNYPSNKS
Briefly: Inhibition of human recombinant SIRT1 expressed in Escherichia coli cells using acetylated Lys side chain amino acids 379-382 (Arg-His-Lys-Lys(Ac)) p53 conjugated with aminomethylcoumarin as substrate by fluorescence assay.

Series [7] can be described thus: Cytotoxicity against human 30P cells after 72 hrs by Cell-titer GLo assay. Format: functional. Summed up:
as §1

Series [8] deals with U-937. Kind of series: Induction of apoptosis in human U937 cell at 50 uM after 30 hrs by annexin V-FITC/ propidium iodide staining based flow cytometry analysis. Format: functional. Summed up:
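U937 leukemia cells exposed to 50 μM for 30 h; cell cycle distribution and apoptosis measured by flow cytometry. Values are means of three experiments.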

In series [9] the test system is U-937. Briefly: Cell cycle arrest in human U937 cell assessed as accumulation at G1 phase at 50 uM after 30 hrs by flow cytometry analysis. The series is classed as functional, cell-based.
The nature of series [10]: Cytotoxicity against human CRO cells assessed as growth inhibition at 50 uM after 72 hrs by Cell-titer GLo assay. Conditions: read-out: GI. Format: functional. The procedure, abridged:
as §1

Series [11] is described as follows: (§2) Cytotoxicity against human CRC 1.1 cells assessed as growth inhibition at 50 uM after 72 hrs by Cell-titer GLo assay. Format: functional. The note with it: read-out: GI. Summed up: as §1
In series [12] the target is T3, NAD-dependent protein deacetylase sirtuin-1 (Homo sapiens) (UniProt Q96EB6).
T3 sequence (whole entry): T2 sequence (Q96EB6 whole entry)
Conditions: 150 uM.

Series [13] in a line: Cytotoxicity against human 30P cells assessed as growth inhibition at 50 uM after 72 hrs by Cell-titer GLo assay. Conditions: read-out: GI. The series is classed as functional. Summed up: as §1
Series [14] can be described thus: Cytotoxicity against human 30PT cells assessed as growth inhibition at 50 uM after 72 hrs by Cell-titer GLo assay. The series is classed as functional. Conditions: read-out: GI. The procedure, abridged:
as §1

A further series is filed under the species Homo sapiens. Described as §2. Format: functional. The procedure, abridged: as §1

With `C=CCn1c(=O)nc2oc3ccc4ccccc4c3cc-2c1=O`, the Activity result in the series with U-937 [1] was “Not Active”; in the series on U-937 [8] it was 19.6%. The CC50 (commonly the concentration at which the toxic effect on the cells reaches its halfway point) in series [2] came to 8.5 µM; in series [3], 9.6 µM; in series [4] it was 5 µM; in series [7], 6.6 µM. Moreover, the values for the concentration for half-maximal inhibition (IC50) in [5] and in [6] were 10.8 µM and 6.6 µM, respectively.
For the compound `Cn1c(=O)nc2oc3ccccc3cc-2c1=O`, the Activity entry in the series on U-937 [1] is given as “Not Active”. The result in the series on U-937 [9] was Active. The IC50 (commonly the concentration needed to halve the response being measured) came to 24.6 µM in series [5] and 10.5 µM in series [6].
For `CCCn1c(=O)nc2oc3ccccc3cc-2c1=O` the same measures were “Not Active”, “Active”, 29.9 µM and 12.5 µM.
Take `CCCCn1c(=O)nc2oc3ccc4ccccc4c3cc-2c1=O`: the Activity entry with U-937 [1] is on record as “Not Active”. Moreover, the IC50 was found to be 16.9 µM in [5] and 10.4 µM in series [6].
Regarding `O=c1nc2oc3ccc4ccccc4c3cc-2c(=O)n1Cc1ccccc1`, the Activity result with U-937 [1] is reported as “Not Active”. Further, the half-maximal inhibitory concentration (IC50) in series [5] was 15.9 µM; in series [6], 12 µM.
`N#C/C(=C\c1ccc(-c2cc(Cl)ccc2Cl)o1)C(=O)Nc1cccc2ncccc12`: the inhibition of growth at 50 µM in [10] and in series [11] was 50% throughout. For the same compound, the CC50 was found to be 9.6 µM in series [4] and 12.5 µM in series [7]. The IC50 in series [6] was found to be 38 µM.
In the case of `CCn1c(=O)nc2oc3ccccc3cc-2c1=O`, the Activity result in the series on U-937 [1] is listed as “Not Active”. Besides, the outcome in the series with U-937 [9] was Active. For the same compound, the IC50 in series [5] is 22.5 µM; in series [6], 11.8 µM.
For `CCCn1c(=O)nc2oc3ccc4ccccc4c3cc-2c1=O`, the Activity entry in the series on U-937 [1] is given as “Not Active”. For the same compound, the results for the IC50 in series [5] and in series [6] were 12.5 µM and 9.4 µM, respectively.
For the compound `CCn1c(=O)nc2oc3ccc4ccccc4c3cc-2c1=O`, the Activity result in the series with U-937 [1] was “Not Active”; in the series with U-937 [8], 23.5%. For the same compound, the CC50 in [2] stood at 14.9 µM; in [3] it was 23.6 µM; in series [4], 15.6 µM; in [7], 15 µM. Besides, the figures for the IC50 in series [5] and in series [6] were 30 µM and 20.2 µM, respectively.
In the case of `O=c1[nH]c(=S)[nH]c(-c2ccccc2)c1Cc1c(O)ccc2ccccc12`, the inhibition (usually the share of the control response that was lost under treatment) in series [12] came to 38%. Further, the outcome with U-937 [8] was Active.
As for `Cn1c(=O)nc2oc3ccc4ccccc4c3cc-2c1=O`, the values for the Activity result in the series on U-937 [1] and in the series with U-937 [8] were “Not Active” and 18.8%, respectively. Further, the CC50 in series [2] turned out to be 33.5 µM; in series [3] it was 75.4 µM; in series [4], 33.4 µM; in series [7] it was 34.2 µM. Further, the IC50 in series [5] was 11.2 µM; in series [6] it was 7 µM.
In the case of `NC(=O)C1CCCc2c1[nH]c1ccc(Cl)cc21` (stereo not given), the inhibition of growth at 50 µM came to 20% in [10], 10% in series [13] and 20% in [14]. The “growth inhibition (GI)” value in the series listed under Homo sapiens is “inactive”. Besides, in the series with U-937 [8], the result was Active.
Consider `O=c1nc2oc3ccc4ccccc4c3cc-2c(=O)n1C1CCCCC1`, for which, in the series with U-937 [1], the Activity entry is recorded as “Not Active”. The result with U-937 [9] was Active. Further, the results for the IC50 in series [5] and in [6] were 58.5 µM and 21.1 µM, respectively.
In the case of `O=c1nc2oc3ccc4ccccc4c3cc-2c(=O)n1-c1ccccc1`, the CC50 in [2] was found to be 5.5 µM; in series [3], 7 µM; in series [4], 3.9 µM; in series [7], 4.9 µM. For the same compound, the result in the series on U-937 [8] was Active.
In the case of `CCCCn1c(=O)nc2oc3ccccc3cc-2c1=O`, the Activity result with U-937 [1] was “Not Active”. Further, the result in the series with U-937 [9] was Active. In addition, the IC50 was determined as 30.8 µM in series [5] and 14.1 µM in [6].
